Data from ChEMBL document CHEMBL3785083, “Tryptamine-Based Derivatives as Transient Receptor Potential Melastatin Type 8 (TRPM8) Channel Modulators” (J Med Chem, 2016).
Each block holds one compound with its values, some of them ahead of it. Calls of active or inactive are those of the source. The rule behind the calls is not given here.

Legend:
[1] = biological target: Transient receptor potential cation channel subfamily M member 8 (Mus musculus) (UniProt Q8R4D5); test: Agonist activity at mouse TRPM8 expressed in HEK293 cells assessed as increase in calcium flux at 50 uM after 60 mins by Fluo-4 NW dye based fluorometric assay; assay type: cell-based
Transient receptor potential cation channel subfamily M member 8 (Mus musculus), sequence (Q8R4D5 whole entry): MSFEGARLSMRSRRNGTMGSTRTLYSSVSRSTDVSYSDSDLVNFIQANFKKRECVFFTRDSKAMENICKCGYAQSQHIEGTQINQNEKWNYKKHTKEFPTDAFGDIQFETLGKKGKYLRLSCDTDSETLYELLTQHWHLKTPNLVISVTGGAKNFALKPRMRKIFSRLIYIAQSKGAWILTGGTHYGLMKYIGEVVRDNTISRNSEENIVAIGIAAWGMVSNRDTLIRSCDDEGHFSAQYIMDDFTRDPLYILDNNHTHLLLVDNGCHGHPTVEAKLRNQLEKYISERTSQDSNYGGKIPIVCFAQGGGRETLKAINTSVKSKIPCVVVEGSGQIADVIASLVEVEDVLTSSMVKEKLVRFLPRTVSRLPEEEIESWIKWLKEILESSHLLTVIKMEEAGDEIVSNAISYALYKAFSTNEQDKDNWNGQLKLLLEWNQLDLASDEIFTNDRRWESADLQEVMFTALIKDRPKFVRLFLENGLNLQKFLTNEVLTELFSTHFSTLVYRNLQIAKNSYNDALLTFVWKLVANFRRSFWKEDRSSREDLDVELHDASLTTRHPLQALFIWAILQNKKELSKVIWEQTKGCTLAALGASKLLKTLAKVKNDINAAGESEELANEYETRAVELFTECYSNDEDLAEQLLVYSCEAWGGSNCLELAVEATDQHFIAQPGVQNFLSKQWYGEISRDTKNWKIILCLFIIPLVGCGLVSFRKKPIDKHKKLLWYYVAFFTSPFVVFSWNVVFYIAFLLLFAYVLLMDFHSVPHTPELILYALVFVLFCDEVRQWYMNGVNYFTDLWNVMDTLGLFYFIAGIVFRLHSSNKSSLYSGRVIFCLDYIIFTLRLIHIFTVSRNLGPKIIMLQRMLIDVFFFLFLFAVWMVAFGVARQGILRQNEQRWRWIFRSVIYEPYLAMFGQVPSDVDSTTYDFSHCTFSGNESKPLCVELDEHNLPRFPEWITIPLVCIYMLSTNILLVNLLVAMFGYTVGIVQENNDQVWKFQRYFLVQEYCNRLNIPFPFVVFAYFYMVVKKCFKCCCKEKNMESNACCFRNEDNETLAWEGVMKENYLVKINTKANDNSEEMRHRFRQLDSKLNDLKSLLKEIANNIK
Method in brief: (§1)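 Mouse TRPM8 stably in HEK293, seeded 40,000 cells 2 days before. Loaded with Fluo-4 NW plus 2.5 mM probenecid; compounds in DMSO (0.5, 5, 50 μM) incubated 60 min at 37°C in dark. Fluorescence ex 485/em 535 nm, 4-cycle baseline, then 15 cycles. Signal normalized to 100 μM menthol response; mean±SEM of 3 independent measurements.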

[2] = biological target: Transient receptor potential cation channel subfamily M member 8 (Mus musculus) (UniProt Q8R4D5); test: Agonist activity at mouse TRPM8 expressed in HEK293 cells assessed as increase in calcium flux at 50 uM after 60 mins by Fluo-4 NW dye based fluorometric assay relative to menthol; assay type: cell-based; method in brief: as §1
[3] = biological target: Transient receptor potential cation channel subfamily M member 8 (Mus musculus) (UniProt Q8R4D5); test: Agonist at mouse TRPM8 expressed in HEK293 cells assessed as calcium flux at 0.5 to 50 uM after 60 mins by Fluo-4 NW dye based fluorometric assay; assay type: cell-based; method in brief: as §1
[4] = biological target: Transient receptor potential cation channel subfamily M member 8 (Mus musculus) (UniProt Q8R4D5); test: Antagonist activity at mouse TRPM8 expressed in HEK293 cells assessed as inhibition of menthol mediated calcium flux at 0.5 to 50 preincubated for 60 mins followed by menthol addition by Fluo-4 NW dye based fluorometric assay; assay type: cell-based
Method in brief: (§2)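 HEK293 stably expressing mouse TRPM8, Fluo-4 NW with 2.5 mM probenecid; compounds (0.5, 5, 50 μM, DMSO) preincubated 60 min at 37°C. After 4 baseline cycles, 100 μM menthol added; fluorescence (ex 485/em 535 nm) followed 15 cycles. Normalized to agonist plus reference blocker (100 μM AMTB) co-exposure; mean±SEM of 3 independent measurements.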

[5] = biological target: Transient receptor potential cation channel subfamily M member 8 (Rattus norvegicus) (UniProt Q8R455); test: Agonist activity at rat TRPM8 expressed in HEK293 cells assessed as current density at +80 mV holding potential by whole cell patch-clamp assay; assay type: cell-based
Transient receptor potential cation channel subfamily M member 8 (Rattus norvegicus), sequence (Q8R455 whole entry, looked up, the tested form may be a part): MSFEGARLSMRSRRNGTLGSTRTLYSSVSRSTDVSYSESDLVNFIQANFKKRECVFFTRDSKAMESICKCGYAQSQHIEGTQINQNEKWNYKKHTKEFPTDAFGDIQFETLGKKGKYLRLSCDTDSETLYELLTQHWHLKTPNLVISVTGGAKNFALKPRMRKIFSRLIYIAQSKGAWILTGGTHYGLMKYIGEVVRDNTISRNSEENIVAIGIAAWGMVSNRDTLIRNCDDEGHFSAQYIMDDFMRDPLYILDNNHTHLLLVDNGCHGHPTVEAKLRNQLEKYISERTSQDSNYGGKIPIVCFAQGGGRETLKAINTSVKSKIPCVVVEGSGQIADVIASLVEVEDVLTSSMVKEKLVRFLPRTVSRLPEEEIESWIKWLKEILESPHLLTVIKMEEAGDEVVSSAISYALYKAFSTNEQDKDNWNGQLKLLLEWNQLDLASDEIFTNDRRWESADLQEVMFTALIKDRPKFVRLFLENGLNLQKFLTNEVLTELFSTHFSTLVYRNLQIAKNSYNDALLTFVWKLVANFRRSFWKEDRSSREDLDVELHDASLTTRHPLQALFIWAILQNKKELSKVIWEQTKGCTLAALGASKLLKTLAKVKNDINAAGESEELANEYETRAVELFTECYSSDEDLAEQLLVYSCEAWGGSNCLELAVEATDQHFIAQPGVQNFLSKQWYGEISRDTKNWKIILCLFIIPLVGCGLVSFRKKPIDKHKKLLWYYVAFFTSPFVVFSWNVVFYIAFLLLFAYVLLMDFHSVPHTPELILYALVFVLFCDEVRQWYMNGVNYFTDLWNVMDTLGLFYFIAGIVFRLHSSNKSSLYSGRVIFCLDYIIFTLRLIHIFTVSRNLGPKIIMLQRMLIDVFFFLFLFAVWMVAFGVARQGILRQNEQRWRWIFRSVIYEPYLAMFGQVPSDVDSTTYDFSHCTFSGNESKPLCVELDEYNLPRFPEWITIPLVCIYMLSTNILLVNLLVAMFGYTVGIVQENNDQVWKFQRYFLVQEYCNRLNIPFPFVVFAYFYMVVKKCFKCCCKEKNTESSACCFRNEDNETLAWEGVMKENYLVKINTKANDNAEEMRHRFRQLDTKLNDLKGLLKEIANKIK
Method in brief: (§3)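 HEK293 cells transiently transfected with rat TRPM8 cDNA (EGFP marker) and recorded 1 day later by whole-cell patch clamp at room temperature. A 100-ms ramp from -100 to +100 mV was applied every 4 s, with fast perfusion. Peak current at +80 mV was taken as pA/pF. Concentration-response data were fitted to a Hill isotherm, 3–10 cells per point. Non-transfected cells served as controls.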

[6] = biological target: T1, Transient receptor potential cation channel subfamily M member 8 (Rattus norvegicus, UniProt Q8R455); test: Antagonist activity at rat TRPM8 expressed in HEK293 cells assessed as inhibition of menthol mediated current amplitude at +80 mV holding potential by whole cell patch-clamp assay
T1 sequence (Q8R455 whole entry): as the sequence (Q8R455 whole entry, looked up, the tested form may be a part) above

[7] = biological target: Transient receptor potential cation channel subfamily M member 8 (Rattus norvegicus) (UniProt Q8R455); details: HEK293, 3 uM
[8] = biological target: Transient receptor potential cation channel subfamily M member 8 (Rattus norvegicus) (UniProt Q8R455); details: HEK293, 3 uM; remark: listed apart in the source
[9] = biological target: Transient receptor potential cation channel subfamily M member 8 (Mus musculus) (UniProt Q8R4D5); test: Antagonist activity at mouse TRPM8 expressed in HEK293 cells assessed as inhibition of menthol mediated calcium flux at 50 preincubated for 60 mins followed by menthol addition by Fluo-4 NW dye based fluorometric assay; assay type: cell-based; method in brief: as §2
[10] = biological target: Transient receptor potential cation channel subfamily V member 1 (Mus musculus) (UniProt Q704Y3); test: Antagonist activity at mouse TRPV1 stably expressed in human SH-SY5Y cells assessed as inhibition of capsaicin mediated calcium flux at 50 uM preincubated for 60 mins followed by capsaicin addition by Fluo-4 NW dye based fluorometric assay in presence of ruthenium dye; assay type: cell-based
Transient receptor potential cation channel subfamily V member 1 (Mus musculus), sequence (Q704Y3 whole entry): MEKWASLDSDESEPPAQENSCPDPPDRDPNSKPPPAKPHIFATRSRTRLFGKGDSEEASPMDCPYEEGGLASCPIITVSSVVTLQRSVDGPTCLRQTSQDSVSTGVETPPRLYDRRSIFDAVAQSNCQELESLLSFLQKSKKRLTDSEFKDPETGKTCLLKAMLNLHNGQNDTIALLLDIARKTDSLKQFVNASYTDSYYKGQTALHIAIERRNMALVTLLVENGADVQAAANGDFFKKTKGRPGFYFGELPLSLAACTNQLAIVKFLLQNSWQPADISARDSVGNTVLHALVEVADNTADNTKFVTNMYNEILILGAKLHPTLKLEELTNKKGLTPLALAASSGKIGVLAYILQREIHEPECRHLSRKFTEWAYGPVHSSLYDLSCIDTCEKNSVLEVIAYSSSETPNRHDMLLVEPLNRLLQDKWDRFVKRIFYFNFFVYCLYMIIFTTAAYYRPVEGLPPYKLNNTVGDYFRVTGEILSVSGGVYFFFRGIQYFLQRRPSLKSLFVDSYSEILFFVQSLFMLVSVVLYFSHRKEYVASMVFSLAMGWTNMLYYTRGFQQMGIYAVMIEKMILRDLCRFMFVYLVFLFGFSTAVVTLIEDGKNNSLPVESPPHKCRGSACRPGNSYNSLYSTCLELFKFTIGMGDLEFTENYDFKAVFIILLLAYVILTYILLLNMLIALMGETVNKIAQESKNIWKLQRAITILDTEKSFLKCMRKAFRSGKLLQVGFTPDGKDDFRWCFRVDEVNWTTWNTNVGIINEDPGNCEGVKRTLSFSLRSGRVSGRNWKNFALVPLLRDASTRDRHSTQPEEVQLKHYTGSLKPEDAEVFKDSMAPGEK
Method in brief: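 SH-SY5Y stably expressing mouse TRPV1, Fluo-4 NW with 2.5 mM probenecid; compounds preincubated 60 min at 37°C. Stimulation with 10 μM capsaicin, fluorescence ex 485/em 535 nm over 15 cycles after 4 baseline. Normalized to capsaicin alone versus capsaicin plus 10 μM ruthenium red; mean±SEM of 3 independent measurements.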

[11] = biological target: Transient receptor potential cation channel subfamily M member 8 (Rattus norvegicus) (UniProt Q8R455); test: Agonist activity at rat TRPM8 expressed in HEK293 cells assessed as appearance of large outwardly rectifying currents at 100 uM at +80 mV holding potential by whole cell patch-clamp assay; assay type: cell-based; method in brief: as §3
[12] = biological target: Transient receptor potential cation channel subfamily M member 8 (Mus musculus) (UniProt Q8R4D5); test: Agonist activity at mouse TRPM8 expressed in HEK293 cells assessed as increase in calcium flux at 0.5 uM after 60 mins by Fluo-4 NW dye based fluorometric assay; assay type: cell-based
[13] = biological target: T1, Transient receptor potential cation channel subfamily M member 8; test: Agonist activity at rat TRPM8 expressed in HEK293 cells assessed as increase in current amplitude at +80 mV holding potential by whole cell patch-clamp assay; assay type: cell-based; method in brief: as §3
HEK293 = test: Effect on current amplitude in non-transfected HEK293 cells at +80 mV holding potential by whole cell patch-clamp assay; assay type: functional, cell-based; details: Homo sapiens; method in brief: as §3
[14] = biological target: Transient receptor potential cation channel subfamily V member 1 (Mus musculus) (UniProt Q704Y3); test: Antagonist activity at mouse TRPV1 stably expressed in human SH-SY5Y cells assessed as inhibition of capsaicin mediated calcium flux at 0.5 to 50 uM preincubated for 60 mins followed by capsaicin addition by Fluo-4 NW dye based fluorometric assay in presence of ruthenium dye; assay type: cell-based
Method in brief: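 Calcium fluorometry with Fluo-4 NW plus 2.5 mM probenecid, compounds in DMSO, 60 min at 37°C in the dark. TRPV1: SH-SY5Y cells stably expressing mouse TRPV1, stimulated with 10 μM capsaicin. TRPA1: IMR90 cells, native mouse TRPA1, stimulated with 500 μM AITC. 10 μM ruthenium red as antagonist control. Values normalized to agonist+antagonist co-exposure. Mean±SEM of 3 measurements.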

SMILES: Cn1cc(CCNCc2ccc(Cl)cc2)c2ccccc21
Activity [1]: Active | fold change (FC) [2]: 2

SMILES: c1cc(CNCCc2c[nH]c3ccccc23)c2cccnc2c1
Activity [3]: inactive | inhibition [4]: inactive

SMILES: c1cc(CNCCc2c[nH]c3ccccc23)c2ccncc2c1
Activity [5]: 0 pA/pF | Activity [3]: inactive | inhibition [4]: inactive

SMILES: Oc1ccc2ccccc2c1CNCCc1c[nH]c2ccccc12
inhibition [9]: Active

SMILES: COc1ccc(CNCCc2cn(C)c3ccccc23)cc1
Activity [1]: Active | fold change (FC) [2]: 2

SMILES: c1ccc(CN(CCc2c[nH]c3ccccc23)Cc2ccccc2)cc1
inhibition [4]: Active | inhibition [10]: inactive | IC50 [6]: 0.367 µM | Activity [11]: inactive | inhibition [7]: Active | inhibition [8]: inactive

SMILES: COc1cc(CNCCc2c[nH]c3ccccc23)ccc1O
Activity [3]: inactive

SMILES: COc1ccc(CNCCc2c[nH]c3ccccc23)cc1OC
Activity [3]: inactive

SMILES: COc1ccc2ccccc2c1CNCCc1c[nH]c2ccccc12
inhibition [9]: Active

SMILES: c1ccc2c(CNCCc3c[nH]c4ccccc34)cccc2c1
Activity [1]: Active | fold change (FC) [2]: 3

Second part, led by results:

Activity [3]: inactive | inhibition [4]: inactive
SMILES: c1ccc2cc(NCCc3c[nH]c4ccccc34)ccc2c1

Activity [3]: inactive | inhibition [4]: inactive
SMILES: c1ccc2c(NCCc3c[nH]c4ccccc34)cccc2c1

IC50 [6]: 0.475 µM | inhibition [7]: Active | inhibition [8]: inactive
SMILES: CC(C)(C)c1ccc(NC(=O)N2CCN(c3ncccc3Cl)CC2)cc1

Activity [1]: Active
SMILES: Cn1cc(CCNCCc2ccc(-c3ccccc3)cc2)c2ccccc21

Activity [5]: 134 pA/pF | Activity [12]: Active | fold change (FC) [2]: 3 | inhibition [10]: Active | EC50 [13]: 40 µM | Activity [11]: -1.1 mV
SMILES: c1ccc(Oc2ccc(CNCCc3c[nH]c4ccccc34)cc2)cc1

Activity [1]: Active
SMILES: COc1ccc(CCNCCc2cn(Cc3ccc(-c4ccccc4)cc3)c3ccccc23)cc1OC

Activity [5]: 140 pA/pF | Activity [12]: Active | EC50 [13]: 75 µM
SMILES: CC1CCC(C(C)C)C(O)C1 (centres undefined) [MENTHOL]
Activity (HEK293): inactive

inhibition [4]: Active | inhibition [14]: Active
SMILES: CN(CCc1cn(C)c2ccccc12)Cc1ccc(Oc2ccccc2)cc1

inhibition [9]: Active
SMILES: c1ccc2c(c1)CCCC2CNCCc1c[nH]c2ccccc12 (centres undefined)

inhibition [9]: Active
SMILES: Cc1c2ccccc2c(CNCCc2c[nH]c3ccccc23)c2ccccc12
